According to ChEMBL document CHEMBL1143101, “Understanding the cardioprotective effects of flavonols: discovery of relaxant flavonols without antioxidant activity” (J Med Chem, 2008):

How the values were obtained:
Aorta [1] = experiment: DPPH scavenging activity in Sprague-Dawley rat thoracic aorta at 100 uM relative to control; assay type: functional
Procedure, shortened: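 Cell-free DPPH radical scavenging. Flavonol in DMSO mixed 1:1 with 0.1 mM DPPH in methanol, 10 min at room temperature in the dark, absorbance read at 560 nm. Level = (A flavonol/A DPPH) × 100, as % of vehicle.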

Aorta [2] = experiment: Antioxidant activity in Sprague-Dawley rat thoracic aorta assessed as superoxide levels at 10 uM by lucigenin-enhanced chemiluminescence assay relative to control; assay type: functional
Procedure, shortened: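 Male Sprague-Dawley aortic rings incubated 45 min at 37 °C, pH 7.4, in Krebs-HEPES with DETCA 3 mM (inactivates SOD), NADPH 100 µM and flavonol 10 µM (DMSO 1%). Rings then moved to wells containing lucigenin 50 µM and NADPH 100 µM, and photon emission counted. Counts normalized to dry tissue weight (dried 48 h, 65 °C), expressed as % of vehicle; n = rats.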

Aorta [3] = experiment: Vascular activity in KPSS precontracted Sprague-Dawley rat thoracic aorta assessed as endothelium dependent relaxation; assay type: functional, tissue-based; parameters: Activity: concentration or dose not given beside the values; conditions: for EC50: Rattus norvegicus, Sprague-Dawley, Thoracic aorta
Aorta [4] = experiment: Vasorelaxant activity against U46619-induced contraction in endothelium-denuded Sprague-Dawley rat thoracic aorta; assay type: functional, tissue-based; parameters: Activity: scale not given: the % may be the effect or the level left; conditions: for EC50: Rattus norvegicus, Sprague-Dawley, Thoracic aorta
Aorta [5] = experiment: Vasorelaxant activity against KCl-induced contraction in endothelium-intact Sprague-Dawley rat thoracic aorta; assay type: functional, tissue-based; parameters: Activity: scale not given: the % may be the effect or the level left; conditions: for EC50: Rattus norvegicus, Sprague-Dawley, Thoracic aorta
Aorta [6] = experiment: Vasorelaxant activity against KCl-induced contraction in endothelium-denuded Sprague-Dawley rat thoracic aorta; assay type: functional, tissue-based; parameters: Activity: scale not given: the % may be the effect or the level left; conditions: for EC50: Rattus norvegicus, Sprague-Dawley, Thoracic aorta
Aorta [7] = experiment: Effect on acetylcholine-induced vasorelaxation in pyrogallol exposed Sprague-Dawley rat thoracic aorta; assay type: functional, tissue-based; parameters: Activity: scale not given: the % may be the effect or the level left; conditions: for EC50: Rattus norvegicus, Sprague-Dawley, Thoracic aorta
Procedure, shortened: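 Endothelium-intact male Sprague-Dawley aortic rings in organ baths with nifedipine 30 nM. Pretreated 20 min with pyrogallol 30 µM, alone or with flavonol 30 µM (15% DMSO/85% methanol), or vehicle. Rings precontracted with U46619 1–10 nM to about 50% of the 123 mM KCl response, then cumulative acetylcholine curves run. Relaxation given as % of precontraction; mean ± SEM, n = rats.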

Aorta [8] = experiment: Vasorelaxant activity against U46619-induced contraction in endothelium-intact Sprague-Dawley rat thoracic aorta; assay type: functional, tissue-based; parameters: Activity: scale not given: the % may be the effect or the level left; conditions: for EC50: Rattus norvegicus, Sprague-Dawley, Thoracic aorta
Aorta [9] = experiment: Effect on acetylcholine-induced vasorelaxation in xanthine/xanthine oxidase exposed Sprague-Dawley rat thoracic aorta; assay type: functional, tissue-based; parameters: Activity: scale not given: the % may be the effect or the level left; conditions: for EC50: Rattus norvegicus, Sprague-Dawley, Thoracic aorta
Procedure, shortened: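 Aortic rings incubated with xanthine oxidase 0.016 U/mL for 30 min, then flavonol 30 µM for 20 min, then xanthine 100 µM for 10 min. Rings then precontracted with U46619 and cumulative acetylcholine concentration-response curves recorded. Relaxation given as % of U46619 precontraction; mean ± SEM, n = rats.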

Row | SMILES | EC50 (Aorta [3]) [µM] | EC50 (Aorta [4]) [µM] | EC50 (Aorta [5]) [µM] | EC50 (Aorta [6]) [µM] | EC50 (Aorta [7]) [µM] | EC50 (Aorta [8]) [µM] | EC50 (Aorta [9]) [µM] | Activity (Aorta [1]) [%] | Activity (Aorta [2]) [%] | Activity (Aorta [3]) [%] | Activity (Aorta [4]) [%] | Activity (Aorta [5]) [%] | Activity (Aorta [6]) [%] | Activity (Aorta [7]) [%] | Activity (Aorta [8]) [%] | Activity (Aorta [9]) [%]
1 | COc1cc(-c2oc3ccccc3c(=O)c2O)ccc1O | 4.47 | 1.66 | 4.79 | 5.62 | 0.275 | 0.871 | 0.0891 | 24 | 106 | 98 | 100 | 100 | 93 | 42 | 101 | 62
2 | CC(C)(C)c1cc(-c2oc3ccccc3c(=O)c2O)ccc1O | 4.68 | – | – | – | – | – | – | 26 | 108 | 38 | – | – | – | – | – | –
3 | COc1ccc(-c2oc3ccccc3c(=O)c2O)cc1 | – | – | – | – | – | – | – | 51 | 89 | 16 | – | – | – | – | – | –
4 | O=c1c(O)c(-c2ccc(O)c(Br)c2)oc2ccccc12 | 2.51 | – | – | – | – | – | – | 23 | 96 | 100 | – | – | – | – | – | –
5 | O=c1c(O)c(-c2ccc(O)cc2)oc2ccccc12 | 4.68 | 3.16 | 5.13 | 5.5 | – | 1.66 | – | 32 | 74 | 99 | 102 | 95 | 92 | – | 100 | –
6 | O=c1c(O)c(-c2ccc(O)c(O)c2)oc2ccccc12 | 5.01 | 3.02 | 5.5 | 6.31 | 0.0646 | 1.35 | 0.055 | 36 | 27 | 102 | 100 | 100 | 100 | 81 | 101 | 84
7 | CC(C)(C)c1ccc(-c2oc3ccccc3c(=O)c2O)cc1 | – | – | – | – | – | – | – | 71 | 111 | 10 | – | – | – | – | – | –
8 | O=c1c(O)c(-c2ccc(C(F)(F)F)cc2)oc2ccccc12 | – | – | – | – | – | – | – | 90 | 85 | 6 | – | – | – | – | – | –
9 | Cc1ccc(-c2oc3ccccc3c(=O)c2O)cc1 | – | – | – | – | – | – | – | 76 | 101 | 13 | – | – | – | – | – | –
10 | Cc1cc(-c2oc3ccccc3c(=O)c2O)ccc1O | 4.37 | – | – | – | – | – | – | 25 | 105 | 98 | – | – | – | – | – | –
11 | O=c1c(O)c(-c2ccc(O)c(C(F)(F)F)c2)oc2ccccc12 | 16.6 | – | – | – | – | – | – | 26 | 109 | 77 | – | – | – | – | – | –

The next lines start with results.

Row | EC50 (Aorta [3]) [µM] | EC50 (Aorta [4]) [µM] | EC50 (Aorta [5]) [µM] | EC50 (Aorta [6]) [µM] | EC50 (Aorta [7]) [µM] | EC50 (Aorta [8]) [µM] | EC50 (Aorta [9]) [µM] | SMILES | Activity (Aorta [1]) [%] | Activity (Aorta [2]) [%] | Activity (Aorta [3]) [%] | Activity (Aorta [4]) [%] | Activity (Aorta [5]) [%] | Activity (Aorta [6]) [%] | Activity (Aorta [7]) [%] | Activity (Aorta [8]) [%] | Activity (Aorta [9]) [%]
12 | 7.59 | – | – | – | – | – | – | O=c1c(O)c(-c2ccccc2)oc2ccccc12 [FLAVONOL] | 83 | 70 | 91 | – | – | – | – | – | –
13 | 6.76 | – | – | – | – | – | – | O=c1c(O)c(-c2cccc(Cl)c2)oc2ccccc12 | 87 | 75 | 53 | – | – | – | – | – | –
14 | 7.08 | 3.72 | 7.76 | 8.91 | – | 3.02 | – | COc1cccc(-c2oc3ccccc3c(=O)c2O)c1 | 71 | 74 | 79 | 93 | 87 | 86 | – | 101 | –
15 | 74.1 | – | – | – | – | – | – | Cc1cccc(-c2oc3ccccc3c(=O)c2O)c1 | 80 | 85 | 37 | – | – | – | – | – | –
16 | 3.24 | – | – | – | – | – | – | O=c1c(O)c(-c2cccc(O)c2)oc2ccccc12 | 87 | 78 | 98 | – | – | – | – | – | –
17 | 115 | – | – | – | – | – | – | O=c1c(O)c(-c2cccc(C(F)(F)F)c2)oc2ccccc12 | 89 | 80 | 23 | – | – | – | – | – | –
18 | 8.13 | – | – | – | – | – | – | O=c1c(O)c(-c2ccc(Cl)cc2)oc2ccccc12 | 93 | 100 | 37 | – | – | – | – | – | –
